Source: PMC3946992 (Journal of molecular biology, 2013)
Residue numbers refer to the chain shown, from its start. Blank lines part the entries; values can stand above or below the compound they belong to.

Key:
Test in all cases: isothermal titration calorimetry
Assay type in all cases: binding
p48 [1] = target: T1, p48 (Homo sapiens, UniProt P49642)
T1 sequence (P49642 1-420): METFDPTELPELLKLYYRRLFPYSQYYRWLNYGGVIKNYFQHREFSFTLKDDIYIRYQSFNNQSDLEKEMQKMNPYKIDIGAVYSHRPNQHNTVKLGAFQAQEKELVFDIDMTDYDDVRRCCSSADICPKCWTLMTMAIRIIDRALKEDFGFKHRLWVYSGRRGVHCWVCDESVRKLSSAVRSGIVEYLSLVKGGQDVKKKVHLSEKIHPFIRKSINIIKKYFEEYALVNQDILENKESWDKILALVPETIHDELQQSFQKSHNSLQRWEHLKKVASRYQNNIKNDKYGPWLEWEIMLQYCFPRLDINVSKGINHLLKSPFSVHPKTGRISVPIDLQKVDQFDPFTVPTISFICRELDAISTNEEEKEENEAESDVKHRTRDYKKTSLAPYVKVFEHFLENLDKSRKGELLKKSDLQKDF
Method in brief: (§1)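 Recombinant human p48 (full length, site-directed point mutants, or residues 1–408 lacking 360–379) is His-tagged in E. coli BL21(DE3), tag-cleaved with H3C protease, then purified by nickel, heparin and S200 chromatography. Protein at 20–30 μM is put in 20 mM HEPES pH 7.2, 100 mM NaCl with 3-fold molar excess MnCl2 and titrated with 400 μM UTP (1 initial plus 28 injections). Kd comes from a single-site nonlinear least-squares fit, ± standard deviation.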

p48 [2] = target: T2, p48 (Homo sapiens, UniProt P49642, D111N)
T2 sequence (P49642 1-420 D111N): T1 sequence (P49642 1-420) with D111N
Method in brief: as §1

p48 [3] = target: T3, p48 (Homo sapiens, UniProt P49642, K318A)
T3 sequence (P49642 1-420 K318A): T1 sequence (P49642 1-420) with K318A
Method in brief: as §1

p48 [4] = target: T4, p48 (Homo sapiens, UniProt P49642, D306N)
T4 sequence (P49642 1-420 D306N): T1 sequence (P49642 1-420) with D306N
Method in brief: as §1

p48/p58 = target: T5, p48/p58 (Homo sapiens, UniProt P49642)
T5 sequence (P49642 1-420): T1 sequence (P49642 1-420)
T5 sequence (P49643 1-509 partner): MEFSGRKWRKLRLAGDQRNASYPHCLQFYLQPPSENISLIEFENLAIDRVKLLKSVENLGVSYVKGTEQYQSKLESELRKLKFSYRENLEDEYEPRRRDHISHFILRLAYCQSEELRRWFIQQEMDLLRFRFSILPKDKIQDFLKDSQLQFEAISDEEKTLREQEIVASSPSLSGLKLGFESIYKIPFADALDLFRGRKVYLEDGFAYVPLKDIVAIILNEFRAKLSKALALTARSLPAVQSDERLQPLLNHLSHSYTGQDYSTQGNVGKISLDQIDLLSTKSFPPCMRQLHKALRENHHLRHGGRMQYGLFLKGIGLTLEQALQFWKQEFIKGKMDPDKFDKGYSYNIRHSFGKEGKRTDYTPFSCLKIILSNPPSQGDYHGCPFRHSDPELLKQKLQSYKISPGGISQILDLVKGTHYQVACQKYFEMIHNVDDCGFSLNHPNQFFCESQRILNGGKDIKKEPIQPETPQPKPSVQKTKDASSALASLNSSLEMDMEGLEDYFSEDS
Method in brief: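 Recombinant human p48/p58 primase heterodimer is exchanged into 20 mM HEPES pH 7.2, 100 mM NaCl. Protein at 20–30 μM, pre-mixed with 3-fold molar excess MnCl2, is titrated by ITC with 400 μM nucleotide (UTP) in an initial injection plus 28 further injections. Kd comes from fitting a single-site binding model by nonlinear least squares, ± standard deviation.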

p48 [5] = target: T6, p48 (Homo sapiens, UniProt P49642, D109N)
T6 sequence (P49642 1-420 D109N): T1 sequence (P49642 1-420) with D109N
Method in brief: as §1

p48ΔL = target: T7, p48ΔL (Homo sapiens, UniProt P49642, DEL360-379)
T7 sequence (P49642 with tags, fused parts or gaps DEL360-379): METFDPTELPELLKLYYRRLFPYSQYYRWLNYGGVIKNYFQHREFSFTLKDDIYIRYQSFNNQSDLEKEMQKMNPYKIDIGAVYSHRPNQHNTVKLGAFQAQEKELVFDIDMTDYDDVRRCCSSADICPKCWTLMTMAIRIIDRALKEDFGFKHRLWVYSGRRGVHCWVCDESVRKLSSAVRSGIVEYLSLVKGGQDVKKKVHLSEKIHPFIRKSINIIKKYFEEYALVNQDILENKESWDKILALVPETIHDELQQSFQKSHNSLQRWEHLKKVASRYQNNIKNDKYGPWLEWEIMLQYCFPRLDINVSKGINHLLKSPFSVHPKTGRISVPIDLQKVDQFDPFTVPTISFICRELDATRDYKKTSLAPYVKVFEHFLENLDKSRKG
Method in brief: as §1

p48 [6] = target: T8, p48 (Homo sapiens, UniProt P49642, H315A)
T8 sequence (P49642 1-420 H315A): T1 sequence (P49642 1-420) with H315A
Method in brief: as §1

Kd (p48 [1]): 15 µM
SMILES: Nc1ccn([C@@H]2O[C@H](COP(=O)(O)OP(=O)(O)OP(=O)(O)O)[C@@H](O)[C@H]2O)c(=O)n1 [CTP]

Kd (p48 [2]): 54 µM | Kd (p48 [3]): 49 µM | Kd (p48 [4]): 48 µM | Kd (p48 [1]): 11 µM | Kd (p48/p58): 20 µM | Kd (p48 [5]): 74 µM | Kd (p48ΔL): 12.5 ± 0.72 µM | Kd (p48 [6]): 22 µM
SMILES: O=c1ccn([C@@H]2O[C@H](COP(=O)(O)OP(=O)(O)OP(=O)(O)O)[C@@H](O)[C@H]2O)c(=O)[nH]1 [UTP]

Kd (p48 [1]): 13 µM
SMILES: Nc1ncnc2c1ncn2[C@@H]1O[C@H](COP(=O)(O)OP(=O)(O)OP(=O)(O)O)[C@@H](O)[C@H]1O [ATP]

Kd (p48 [1]): 13 µM
SMILES: Nc1nc2c(ncn2[C@@H]2O[C@H](COP(=O)(O)OP(=O)(O)OP(=O)(O)O)[C@@H](O)[C@H]2O)c(=O)[nH]1 [GTP]
